Legend:
[1] = target: T1, Prostaglandin G/H synthase 1 (Ovis aries, UniProt P05979); assay: Inhibition of ovine COX1 assessed as inhibition of PGF2alpha production from PGH2 preincubated for 5 mins before arachidonic acid addition measured after 2 mins by enzyme immunoassay
T1 sequence (P05979 whole entry): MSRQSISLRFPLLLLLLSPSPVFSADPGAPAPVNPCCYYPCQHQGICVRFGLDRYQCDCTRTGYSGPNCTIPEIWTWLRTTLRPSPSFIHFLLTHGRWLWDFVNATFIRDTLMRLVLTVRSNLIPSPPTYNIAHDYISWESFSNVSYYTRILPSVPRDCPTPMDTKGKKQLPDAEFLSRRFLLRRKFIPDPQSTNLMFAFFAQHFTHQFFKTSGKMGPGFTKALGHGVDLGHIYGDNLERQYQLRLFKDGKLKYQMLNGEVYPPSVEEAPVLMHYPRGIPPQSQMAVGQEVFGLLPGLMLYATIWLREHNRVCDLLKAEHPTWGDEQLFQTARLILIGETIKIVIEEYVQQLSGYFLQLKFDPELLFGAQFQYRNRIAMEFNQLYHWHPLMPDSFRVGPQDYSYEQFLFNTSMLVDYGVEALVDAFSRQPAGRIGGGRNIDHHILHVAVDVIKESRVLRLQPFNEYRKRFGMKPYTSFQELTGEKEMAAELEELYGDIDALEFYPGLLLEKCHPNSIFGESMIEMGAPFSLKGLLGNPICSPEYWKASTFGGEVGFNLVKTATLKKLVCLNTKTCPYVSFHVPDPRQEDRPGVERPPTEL
How it was run: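 Ovine COX-1 from a COX-1/COX-2 inhibitor screening kit, in 0.1 M Tris-HCl pH 8.0. Enzyme was incubated with inhibitor for 5 min at 37 °C. Arachidonic acid (100 µM solution) was then added, and the reaction was stopped with 1 M HCl after 2 min. Prostaglandins were quantified by competitive acetylcholinesterase-tracer EIA read at 410 nm.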

[2] = test system: Rattus norvegicus; assay: Antiinflammatory activity in ip dosed Sprague-Dawley rat assessed as inhibition of carrageenan-induced paw edema measured 2 hrs post dose by displacement plethysmometer analysis; format: functional
[3] = test system: Mus musculus; assay: Analgesic activity in ip dosed albino Swiss mouse assessed as licking or blowing latency time measured 60 mins post dose by hot plate method; format: functional; conditions: 1 h

Structure (SMILES)	IC50 [1] [µM]	ED50 [2] [mg/kg]	ED50 [3] [mg/kg]
O=C1c2cc(Cl)c(Cl)cc2C(=O)N1Cc1ccc(F)cc1	> 100	–	–
COc1cc(CN2C(=O)c3c(Cl)c(Cl)c(Cl)c(Cl)c3C2=O)cc(OC)c1OC	> 100	144	54.7
COc1ccc(CN2C(=O)c3ccc(C(C)(C)C)cc3C2=O)cc1	> 100	137	96.1
COc1ccc(CN2C(=O)C3CC=CCC3C2=O)cc1 (configuration not stated)	> 100	–	–
CC(C)(C)c1ccc2c(c1)C(=O)N(Cc1ccc(F)cc1)C2=O	> 100	–	–
COc1cc(CN2C(=O)C3CC=CCC3C2=O)cc(OC)c1OC (configuration not stated)	> 100	171	125
COc1ccc(CN2C(=O)c3ccc([N+](=O)[O-])cc3C2=O)cc1	119	68	17
O=C1CCC(=O)N1Cc1ccc(F)cc1	> 100	–	–
COc1cc(CN2C(=O)c3ccc(C(C)(C)C)cc3C2=O)cc(OC)c1OC	> 100	147	79.3
O=C1c2ccc([N+](=O)[O-])cc2C(=O)N1Cc1ccc(F)cc1	> 100	127	35
COc1ccc(CN2C(=O)c3cccc4cccc(c34)C2=O)cc1	> 100	129	119
COc1ccc(CN2C(=O)c3nccnc3C2=O)cc1	117	159	106
COc1ccc(CN2C(=O)c3ccc(C)cc3C2=O)cc1	> 100	153	80.5
COc1ccc(CN2C(=O)c3cc(Cl)c(Cl)cc3C2=O)cc1	131	75	51.2
O=C1c2c(Cl)c(Cl)c(Cl)c(Cl)c2C(=O)N1Cc1ccc(F)cc1	> 100	–	–
COc1cc(CN2C(=O)c3nccnc3C2=O)cc(OC)c1OC	> 100	119	40.5

Structure (SMILES)	IC50 [1] [µM]	ED50 [2] [mg/kg]	ED50 [3] [mg/kg]
O=C1c2ccccc2C(=O)N1Cc1ccc(F)cc1	116	170	90
COc1ccc(CN2C(=O)c3c(Cl)c(Cl)c(Cl)c(Cl)c3C2=O)cc1	> 100	103	52.9
O=C1C2CC=CCC2C(=O)N1Cc1ccc(F)cc1 (configuration not stated)	> 100	–	–
COc1cc(CN2C(=O)c3cc(Cl)c(Cl)cc3C2=O)cc(OC)c1OC	120	67	57.4
COc1ccc(CN2C(=O)CCC2=O)cc1	> 100	–	–
COc1ccc(CN2C(=O)c3ccccc3C2=O)cc1	110	162	107
COc1cc(CN2C(=O)c3cccc4cccc(c34)C2=O)cc(OC)c1OC	> 100	115	88
Cc1ccc(-c2cc(C(F)(F)F)nn2-c2ccc(S(N)(=O)=O)cc2)cc1 [CELECOXIB]	–	–	71
O=C1c2cccc3cccc(c23)C(=O)N1Cc1ccc(F)cc1	> 100	–	–
O=C1c2nccnc2C(=O)N1Cc1ccc(F)cc1	> 100	–	–
Cc1ccc2c(c1)C(=O)N(Cc1ccc(F)cc1)C2=O	> 100	172	97
COc1cc(CN2C(=O)c3ccc([N+](=O)[O-])cc3C2=O)cc(OC)c1OC	120	54	27.6
COc1cc(CN2C(=O)c3ccc(C)cc3C2=O)cc(OC)c1OC	> 100	130	–
COc1cc(CN2C(=O)c3ccccc3C2=O)cc(OC)c1OC	> 100	149	110
COc1cc(CN2C(=O)CCC2=O)cc(OC)c1OC	> 100	180	95
